KCNK3 block = human KCNK3 channel inhibition, primary screen; O14649; CHO-KCNK3 thallium flux, FluxOR fluorescence; hits give low values; B-score at 10 µM; actives 0.84% (n = 340,000); AID 602410;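 active = B-score under library mean minus 4 SD, starting fluorescence ratio at most library mean plus 5 SD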;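 also: more negative B-score means stronger inhibition of thallium flux through KCNK3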
Target sequence (O14649 whole entry, looked up): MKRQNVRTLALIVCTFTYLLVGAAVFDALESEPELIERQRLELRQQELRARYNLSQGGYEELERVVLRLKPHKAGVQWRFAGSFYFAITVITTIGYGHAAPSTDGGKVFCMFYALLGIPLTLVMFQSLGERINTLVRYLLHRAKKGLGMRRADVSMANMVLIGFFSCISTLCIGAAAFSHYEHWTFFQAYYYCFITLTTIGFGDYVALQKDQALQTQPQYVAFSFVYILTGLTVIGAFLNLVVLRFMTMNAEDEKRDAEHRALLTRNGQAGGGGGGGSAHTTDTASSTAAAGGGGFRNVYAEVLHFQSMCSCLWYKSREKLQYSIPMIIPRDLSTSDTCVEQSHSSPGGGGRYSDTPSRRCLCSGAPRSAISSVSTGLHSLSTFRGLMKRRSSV
KCNQ1 pot = potentiators or activators of human KCNQ1 potassium channel; P51787; CHO-K1 KCNQ1, thallium flux FluxOR fluorescence; hits give high values; B-score at 10 µM; actives 0.35% (n = 310,000); AID 2648;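 active = fluorescence ratio B-score, a plate-corrected score, at least three library SD, with initial intensity B-score within 5 SD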
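Doses: Single concentration per compound, DMSO matched to controls | Test system: KCNQ1-transfected CHO-K1 cells | Timing: 90 min dye loading and 20 min compound exposure, both at room temperature | Measured by: Kinetic FluxOR thallium fluorescence, 10-s 1-Hz baseline, 110-s post-stimulus read | Medium: Assay buffer with matched DMSO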
hERG protect = hERG (human) protection from proarrhythmic block; actives 0.51% (n = 310,000); Q12809; activation (rescue from dofetilide block), less the hit threshold, % at 10 µM; AID 1511; CHO-hERG, FluxOR thallium flux, dofetilide IC70 present;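 active = activation above the mean of controls blocked by dofetilide plus 5 SD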;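 also: thallium influx through hERG after potassium depolarization seen as dye fluorescence rise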
KCNK9 block = human KCNK9 channel inhibition; Q9NPC2; HEK293 KCNK9, FluxOR thallium flux fluorescence; hits give low values; B-score at 10 µM; actives 1.2% (n = 310,000);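 active = ratio B-score over 3 SD below the library mean, with starting fluorescence within 5 SD of its mean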;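 also: negative B-score means less thallium flux so channel inhibition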
Kir21 block = inhibitors of mouse Kir2.1 inward-rectifier potassium channel; P35561; HEK293-Kir2.1, FluxOR thallium flux fluorescence; hits give low values; B-score at 10 µM; actives 0.85% (n = 310,000); AID 1672;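 active = fluorescence ratio B-score at or below minus 3 SD of library scores, with starting-brightness B-score within 2 SD, cut at about -4.2 in these data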;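 also: channel flux triggered by added potassium and thallium sulfate stimulus; B-score of peak minus minimum fluorescence over baseline after thallium stimulus; more negative B-score means stronger Kir2.1 block with less thallium influx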
KCNQ1 inh = human KCNQ1 channel inhibition; CHO-K1 KCNQ1, FluxOR thallium flux fluorescence; hits give high values; actives 1.3% (n = 310,000); B-score at 10 µM; AID 2642; P51787;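 active = compounds whose thallium flux B-score, printed positive for inhibition, exceeds three library SD while starting fluorescence stays within three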;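 also: channel opened by potassium depolarization with thallium stimulus after 20 min compound exposure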
* hit, by the source's call. Hits are enriched below; roughly 3.7% of the tested compounds scored in any of these assays.

CCN(C(=O)COC(=O)c1ccc(O)cc1O)c1c(N)n(Cc2ccccc2)c(=O)[nH]c1=O was read as KCNK3 block inactive.
Screening CC(=O)c1ccc(NC(=O)/C(=C\c2ccc(F)cc2)NC(=O)c2ccco2)cc1 returned KCNK3 block inactive, KCNQ1 pot inactive, hERG protect -6.1, KCNK9 block inactive, Kir21 block 0.25 and KCNQ1 inh inactive.
For CCCCNC(=O)NNC(=O)c1cc(C)on1 the results were KCNK3 block inactive, KCNQ1 pot inactive, hERG protect -4.7, KCNK9 block inactive, Kir21 block 0 and KCNQ1 inh inactive.
O=S(=O)(CCSc1ccccn1)c1nc2ccccc2s1 was read as KCNK3 block inactive, KCNQ1 pot inactive, hERG protect -17.7, KCNK9 block inactive, Kir21 block 0.75 and KCNQ1 inh 6*.
For Cc1cc(C)c(S(=O)(=O)N2CCCCC2CCNC(=O)C(=O)NCc2cccnc2)c(C)c1 (stereo unspecified) the results were KCNK3 block inactive, KCNQ1 pot inactive, hERG protect -11.2, KCNK9 block inactive, Kir21 block -0.21 and KCNQ1 inh inactive.
CSc1nc(Nc2ccc(Cl)cc2)c(C#N)c(=O)[nH]1 was read as KCNK3 block inactive, KCNQ1 pot inactive, hERG protect -2.5, KCNK9 block inactive, Kir21 block 1.1 and KCNQ1 inh inactive.
For O=C(c1cccs1)N1N=C(c2ccccc2)CC1c1ccccc1 (stereo unspecified) the results were KCNK3 block inactive, KCNQ1 pot inactive, hERG protect -4.5, KCNK9 block -7.2*, Kir21 block 0.41 and KCNQ1 inh inactive.
`CC1C(=O)C(C)C(c2ccc(Br)cc2)NC1c1ccc(Br)cc1` (stereo unspecified) gave KCNK3 block inactive, KCNQ1 pot inactive, hERG protect -9.4, KCNK9 block inactive, Kir21 block -0.18 and KCNQ1 inh 6*.
Screening CCOCCCn1c(SCC(=O)Nc2cc(C(C)(C)C)nn2-c2ccccc2)nc2ccccc2c1=O returned KCNK3 block inactive, KCNQ1 pot inactive, hERG protect -6.5, KCNK9 block -7.26*, Kir21 block 0.09 and KCNQ1 inh inactive.
`CCc1nc(Nc2cc(OC)ccc2OC)c2oc3ccccc3c2n1` gave KCNK3 block inactive, KCNQ1 pot inactive, hERG protect -0.6, KCNK9 block inactive, Kir21 block 1.92 and KCNQ1 inh inactive.
`Cc1ccc(N2CCC(N3CCN(C)C(CCO)C3)CC2)cc1` (stereo unspecified) gave KCNK3 block inactive, KCNQ1 pot inactive, hERG protect -3.3, KCNK9 block inactive, Kir21 block -0.48 and KCNQ1 inh inactive.
For COC(=O)CNC(c1ccccc1)c1cc(Br)ccc1NS(=O)(=O)c1ccc(C)cc1 (stereo unspecified) the results were KCNK3 block inactive, KCNQ1 pot inactive, hERG protect -13.4, KCNK9 block -7.43*, Kir21 block 1.27 and KCNQ1 inh inactive.
`C=CCn1c(=S)[nH]c2sc3c(c2c1=O)CCC3` gave KCNK3 block inactive, KCNQ1 pot inactive, hERG protect 16.1*, KCNK9 block inactive, Kir21 block 1.07 and KCNQ1 inh inactive.
Screening O=C(N/N=C/c1ccc(-c2ccccc2)o1)c1ccccc1O returned KCNK3 block inactive, KCNQ1 pot 8*, hERG protect -0.3, KCNK9 block inactive, Kir21 block 0.93 and KCNQ1 inh inactive.
`COc1ccc(/C=N/NC(=O)c2ccc(O)cc2)cc1CN1CCCc2ccccc21` gave KCNK3 block inactive, KCNQ1 pot inactive, hERG protect -9.6, KCNK9 block -7.91*, Kir21 block -0.6 and KCNQ1 inh inactive.
For c1ccc(-c2ccccc2OCCCN2CCCC2)cc1 the results were KCNK3 block inactive, KCNQ1 pot inactive, hERG protect -5.8, KCNK9 block inactive, Kir21 block -4.21* and KCNQ1 inh inactive.
For COc1cccc(NC(=O)COC(=O)c2ccccc2C(=O)N(C)c2ccccc2)c1 the results were KCNK3 block inactive.
For CC(=Nc1cccc(C)c1)c1sc2ccccc2c1O the results were KCNK3 block inactive, KCNQ1 pot inactive, hERG protect -2.3, KCNK9 block -6.98*, Kir21 block -1.18 and KCNQ1 inh inactive.
`O=C(CSc1ccc2ccccc2c1)N1CCN(c2ccc(O)cc2)CC1` gave KCNK3 block inactive, KCNQ1 pot inactive, hERG protect -2.4, KCNK9 block inactive, Kir21 block -4.23* and KCNQ1 inh inactive.
`Cc1nn(CC(=O)Nc2ccc(Cl)c(S(=O)(=O)N(C)C)c2)c(C)c1[N+](=O)[O-]` gave KCNK3 block inactive, KCNQ1 pot inactive, hERG protect -5.7, KCNK9 block inactive, Kir21 block 0.31 and KCNQ1 inh inactive.
CC1(C)CC(=O)C2=C(C1)NC(SCC(=O)Nc1ccccc1)=C(C#N)C2c1ccco1 (stereo unspecified) was read as KCNK3 block inactive, KCNQ1 pot inactive, hERG protect -6.1, KCNK9 block inactive, Kir21 block 1.5 and KCNQ1 inh inactive.
For CC(=O)c1cc2ccc(O)cc2oc1=O the results were KCNK3 block inactive, KCNQ1 pot inactive, hERG protect -19.5, KCNK9 block inactive, Kir21 block -3.06 and KCNQ1 inh 7*.
For C/C(CCc1oc2c(Br)cc(Br)cc2c1-c1ccc(C)o1)=N\O the results were KCNK3 block inactive, KCNQ1 pot 15*, hERG protect -10.9, KCNK9 block inactive, Kir21 block 1.3 and KCNQ1 inh inactive.
COc1ccccc1CNC(=S)NCCc1ccccc1 was read as KCNK3 block inactive, KCNQ1 pot inactive, hERG protect -4.2, KCNK9 block inactive, Kir21 block -3.47 and KCNQ1 inh inactive.
Screening COc1cc(C(C[N+](=O)[O-])c2c(N)n(C)c(=O)n(C)c2=O)ccc1O (stereo unspecified) returned KCNK3 block inactive, KCNQ1 pot inactive, hERG protect -2.7, KCNK9 block inactive, Kir21 block 0.01 and KCNQ1 inh 6*.
For Cc1ccc(F)c([C@H]2[C@@H]3C=CCC[C@@]3(C)C(=O)N2Cc2ccccc2)c1 the results were KCNK3 block inactive, KCNQ1 pot inactive, hERG protect -6.4, KCNK9 block inactive, Kir21 block -1.17 and KCNQ1 inh 8*.
For COc1ccc(OC)c(S(=O)(=O)N2CCC(C(=O)Nc3cccc(C)c3)CC2)c1 the results were KCNK3 block inactive, KCNQ1 pot inactive, hERG protect -17.1, KCNK9 block -7.92*, Kir21 block 1.78 and KCNQ1 inh 6*.
For CSc1nc(SCC(=O)O)c2sc3nc(-c4ccccc4)c4c(c3c2n1)CCC4 the results were KCNK3 block inactive, KCNQ1 pot 10*, hERG protect -12.7, KCNK9 block inactive, Kir21 block 2 and KCNQ1 inh inactive.
